From ChEMBL document CHEMBL4304771, “Design, synthesis and biological activity of N-(2-phenoxy)ethyl imidazo[1,2-a]pyridine-3-carboxamides as new antitubercular agents” (Eur J Med Chem, 2019)
In brackets after ≈: the same amount, converted by molar mass.

Columns and labels:
[1] = system: Mycobacterium tuberculosis; experiment: Antitubercular activity against Mycobacterium tuberculosis H37Rv ATCC 27294 assessed as parasite growth inhibition measured after 7 days incubation by microplate alamar blue assay; format: functional; conditions: H37Rv ATCC 27294, 168 h
In short: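 Strains grown to late log phase in 7H9 with 0.2% glycerol, 0.05% Tween 80 and 10% ADC. Cells washed, resuspended in PBS, filtered (8 µm) and frozen at -80 °C. Two-fold compound dilutions, 2 × 10⁵ CFU per well, 37 °C for 7 days. Tween 80 and Alamar blue then added for 16-24 h; fluorescence read at ex 530/em 590 nm. MIC = lowest concentration giving ≥90% fluorescence reduction versus mean of bacterium-only controls.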

[2] = Half-life in human hepatocytes; format: ADME, cell-based, Hepatocyte
[3] = Acute toxicity in ICR mouse assessed as decrease in animal survival at 500 mg/kg, po administered as single dose measured for 7 days; format: organism-based; conditions: in vivo, 168 h
In short: (§1)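 Female ICR mice, 18-22 g, five per group, randomly assigned, fasted overnight. Single oral dose of 500 mg/kg suspended in 5% CMC; controls got 5% CMC alone (0.5 mL). Watched continuously for 4 h, then hourly to 24 h, then every 8 h for 7 days for deaths or changes. Read-out was survivors/total.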

[4] = Cmax in ICR mouse at 50 mg/kg, po administered as single dose measured for 24 hrs by HPLC analysis; format: ADME, organism-based; parameters: dose 50 mg/kg, route oral; conditions: in vivo
In short: (§2)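 Female SPF ICR mice (18–22 g), fasted overnight, 3 per group, got a single oral 50 mg/kg dose as a suspension in 0.5% CMC. Jugular blood was drawn at 0.25, 0.5, 1, 2, 4, 6, 8 and 24 h, and serum was stored at −20 °C. Proteins were precipitated with acetonitrile, and extracts were dried, redissolved in acetonitrile and run by HPLC. Parameters came directly from the concentration–time data.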

[5] = Tmax in ICR mouse at 50 mg/kg, po administered as single dose measured for 24 hrs by HPLC analysis; format: ADME, organism-based; conditions: in vivo; in short: as §2
[6] = Acute toxicity in ICR mouse assessed as animal survival at 500 mg/kg, po administered as single dose measured for 7 days; format: organism-based; conditions: in vivo; in short: as §1
[7] = AUC (0 to infinity) in ICR mouse at 50 mg/kg, po administered as single dose measured for 24 hrs by HPLC analysis; format: ADME, organism-based; parameters: dose 50 mg/kg, route oral, time infinity; conditions: in vivo; in short: as §2
[8] = Half-life in ICR mouse at 50 mg/kg, po administered as single dose measured for 24 hrs by HPLC analysis; format: ADME, organism-based; conditions: in vivo; in short: as §2
[9] = Mean residence time in ICR mouse at 50 mg/kg, po administered as single dose measured for 24 hrs by HPLC analysis; format: ADME, organism-based; conditions: in vivo; in short: as §2

SMILES: CCCc1nc2ccc(F)cn2c1C(=O)NCCOc1ccc(Br)cc1
- MIC [1]: 2.68 µg/mL (≈ 6.38 µM)

SMILES: CCc1nc2ccc(Br)cn2c1C(=O)NCCOc1ccc(Br)cc1
- MIC [1]: 0.025 µg/mL (≈ 0.0535 µM)
- half-life [2]: 15.8 min

SMILES: O=c1nc(N2CCN(CC3CCCCC3)CC2)sc2c([N+](=O)[O-])cc(C(F)(F)F)cc12 [MACOZINONE]
- MIC [1]: 0.0625 µg/mL (≈ 0.137 µM)

SMILES: COc1ccc2nc(C)c(C(=O)NCCOc3ccc(N4CC5CCCCC5C4)cc3)n2c1 (configuration not stated)
- MIC [1]: 0.0625 µg/mL (≈ 0.139 µM)
- Activity [3]: Toxic

SMILES: COc1ccc2nc(C)c(C(=O)NCCOc3ccc(N4CCN(C)CC4)cc3)n2c1
- MIC [1]: 0.5 µg/mL (≈ 1.18 µM)

SMILES: O=C(NCCOc1ccc(Br)cc1)c1c(C2CC2)nc2cc(Cl)ccn12
- MIC [1]: 32 µg/mL (≈ 73.6 µM)

SMILES: COc1ccc2nc(C)c(C(=O)NCCOc3ccc(Br)cc3)n2c1
- MIC [1]: 0.028 µg/mL (≈ 0.0693 µM)
- half-life [2]: 54.2 min

SMILES: Cc1ccc2nc(C3CC3)c(C(=O)NCCOc3ccc(Br)cc3)n2c1
- MIC [1]: 0.052 µg/mL (≈ 0.126 µM)

SMILES: Cc1nc2ccc(F)cn2c1C(=O)NCCOc1ccc(Br)cc1
- MIC [1]: 1.21 µg/mL (≈ 3.08 µM)

SMILES: Cc1ccn2c(C(=O)NCCOc3ccc(Br)cc3)c(C)nc2c1
- MIC [1]: 0.463 µg/mL (≈ 1.19 µM)

SMILES: Cc1nc2ccc([N+](=O)[O-])cn2c1C(=O)NCCOc1ccc(Br)cc1
- MIC [1]: 1.28 µg/mL (≈ 3.05 µM)

SMILES: CCc1nc2ccc(Br)cn2c1C(=O)NCCOc1ccc(N2CCC(C(F)(F)F)CC2)cc1
- Cmax [4]: 5080 ng/mL
- MIC [1]: 0.0625 µg/mL (≈ 0.116 µM)
- Tmax [5]: 45 min
- survival at 168 h [6]: 100%
- AUC(0-inf) [7]: 7120 ng·h/mL
- half-life [8]: 283 min
- MRT [9]: 113 min

SMILES: CO[C@H]1/C=C/O[C@@]2(C)Oc3c(C)c(O)c4c(O)c(c(/C=N/N5CCN(C)CC5)c(O)c4c3C2=O)NC(=O)/C(C)=C\C=C\[C@H](C)[C@H](O)[C@@H](C)[C@@H](O)[C@@H](C)[C@H](OC(C)=O)[C@@H]1C [RIFAMPIN]
- MIC [1]: 0.05 µg/mL (≈ 0.0608 µM)

SMILES: CCc1nc2ccc(F)cn2c1C(=O)NCCOc1ccc(Br)cc1
- MIC [1]: 0.202 µg/mL (≈ 0.497 µM)

SMILES: CCc1nc2ccc(Cl)cn2c1C(=O)NCCOc1ccc(Cl)cc1
- MIC [1]: 0.029 µg/mL (≈ 0.0767 µM)
- half-life [2]: 12.9 min

SMILES: Cc1nc2ccc(Cl)cn2c1C(=O)NCCOc1ccc(Br)cc1
- MIC [1]: 0.488 µg/mL (≈ 1.19 µM)

SMILES: CCc1nc2ccc(Cl)cn2c1C(=O)NCCOc1ccc(OC)cc1
- MIC [1]: 0.056 µg/mL (≈ 0.15 µM)

SMILES: Cc1nc2ccc(F)cn2c1C(=O)NCCOc1ccc(Cl)cc1
- MIC [1]: 3.84 µg/mL (≈ 11 µM)

SMILES: CCc1nc2cc(Cl)ccn2c1C(=O)NCCOc1ccc(Cl)cc1
- MIC [1]: 5.86 µg/mL (≈ 15.5 µM)

SMILES: Cc1nc2c(C)cccn2c1C(=O)NCCOc1ccc(Br)cc1
- MIC [1]: 13.9 µg/mL (≈ 35.9 µM)

SMILES: CCc1nc2ccc(Br)cn2c1C(=O)NCCOc1ccc(N2CC3CCCCC3C2)cc1 (configuration not stated)
- MIC [1]: 0.0625 µg/mL (≈ 0.122 µM)
- Activity [3]: Toxic

SMILES: CCc1nc2ccc(C)cn2c1C(=O)NCCOc1ccc(N2CCN(C)CC2)cc1
- MIC [1]: 4 µg/mL (≈ 9.49 µM)

SMILES: O=C(NCCOc1ccc(Cl)cc1)c1c(C2CC2)nc2cc(Cl)ccn12
- MIC [1]: 32 µg/mL (≈ 82 µM)

SMILES: Cc1ccc2nc(C)c(C(=O)NCCOc3ccc(Br)cc3)n2c1
- MIC [1]: 0.031 to 0.125 µg/mL (≈ 0.0798 to 0.322 µM)
- half-life [2]: 6.5 min

SMILES: Cc1ccn2c(C(=O)NCCOc3ccc(Br)cc3)c(C3CC3)nc2c1
- MIC [1]: 5 µg/mL (≈ 12.1 µM)

SMILES: Cc1nc2cccc(Cl)n2c1C(=O)NCCOc1ccc(Br)cc1
- MIC [1]: 2.52 µg/mL (≈ 6.18 µM)

SMILES: CCCc1nc2ccc(Cl)cn2c1C(=O)NCCOc1ccc(Br)cc1
- MIC [1]: 0.054 µg/mL (≈ 0.124 µM)

SMILES: Cc1ccc2nc(C)c(C(=O)NCCOc3ccncc3)n2c1
- MIC [1]: > 32 µg/mL

SMILES: Cc1nc2ccc(Br)cn2c1C(=O)NCCOc1ccc(Br)cc1
- MIC [1]: 0.358 µg/mL (≈ 0.79 µM)

SMILES: CCc1nc2ccc(C)cn2c1C(=O)NCCOc1ccc(N2CC3CCCCC3C2)cc1 (configuration not stated)
- MIC [1]: 0.0625 µg/mL (≈ 0.14 µM)
- survival at 168 h [6]: 0%

SMILES: CCc1nc2c(Cl)cccn2c1C(=O)NCCOc1ccc(Br)cc1
- MIC [1]: 17.5 µg/mL (≈ 41.4 µM)

SMILES: CCc1nc2ccc(Cl)cn2c1C(=O)NCCOc1ccc(Br)cc1
- MIC [1]: 0.023 µg/mL (≈ 0.0544 µM)
- half-life [2]: 35.2 min

SMILES: CCc1nc2ccc(Cl)cn2c1C(=O)NCCOc1ccc(N(C)C)cc1
- Cmax [4]: 2120 ng/mL
- MIC [1]: 0.0625 µg/mL (≈ 0.162 µM)
- Tmax [5]: 15 min
- survival at 168 h [6]: 100%
- AUC(0-inf) [7]: 3340 ng·h/mL
- half-life [8]: 162 min
- MRT [9]: 98.4 min

SMILES: CCCc1nc2ccc(C)cn2c1C(=O)NCCOc1ccc(Br)cc1
- MIC [1]: 0.415 µg/mL (≈ 0.997 µM)

SMILES: CCc1nc2ccc(Cl)cn2c1C(=O)NCc1ccc(N2CCC(c3ccc(OC(F)(F)F)cc3)CC2)cc1 [TELACEBEC]
- MIC [1]: 0.0625 µg/mL (≈ 0.112 µM)

SMILES: O=C(NCCOc1ccc(Br)cc1)c1c(C2CC2)nc2ccc(Cl)cn12
- MIC [1]: 0.098 µg/mL (≈ 0.225 µM)

SMILES: CCc1nc2ccc(Cl)cn2c1C(=O)NCCOc1ccncc1
- MIC [1]: > 32 µg/mL

SMILES: CCc1nc2ccc(C)cn2c1C(=O)NCCOc1ccc(Br)cc1
- MIC [1]: 0.275 µg/mL (≈ 0.684 µM)

SMILES: Cc1nc2c(Cl)cccn2c1C(=O)NCCOc1ccc(Br)cc1
- MIC [1]: 0.505 µg/mL (≈ 1.24 µM)

SMILES: CCc1nc2ccc(Br)cn2c1C(=O)NCCOc1ccc(N2CCCCC2)cc1
- Cmax [4]: 983 ng/mL
- MIC [1]: 0.0625 µg/mL (≈ 0.133 µM)
- Tmax [5]: 15 min
- survival at 168 h [6]: 100%
- AUC(0-inf) [7]: 818 ng·h/mL
- half-life [8]: 251 min
- MRT [9]: 169 min

SMILES: CCCc1nc2ccc(C)cn2c1C(=O)NCCOc1ccc(Cl)cc1
- MIC [1]: 0.631 µg/mL (≈ 1.7 µM)

SMILES: COc1ccc2nc(C)c(C(=O)NCCOc3ccc(N4CCC(C(F)(F)F)CC4)cc3)n2c1
- Cmax [4]: 638 ng/mL
- MIC [1]: 0.0625 µg/mL (≈ 0.131 µM)
- Tmax [5]: 19.8 min
- survival at 168 h [6]: 100%
- AUC(0-inf) [7]: 754 ng·h/mL
- half-life [8]: 55 min
- MRT [9]: 64.2 min

SMILES: CCCc1nc2ccc(F)cn2c1C(=O)NCCOc1ccc(Cl)cc1
- MIC [1]: 1.14 µg/mL (≈ 3.04 µM)

SMILES: CCc1nc2cc(Cl)ccn2c1C(=O)NCCOc1ccc(Br)cc1
- MIC [1]: 6.35 µg/mL (≈ 15 µM)

SMILES: CCc1nc2ccc(Cl)cn2c1C(=O)NCCOc1ccc(N2CCN(c3ccc(F)cc3)CC2)cc1
- Cmax [4]: 3330 ng/mL
- MIC [1]: 0.0625 µg/mL (≈ 0.12 µM)
- Tmax [5]: 80 min
- survival at 168 h [6]: 100%
- AUC(0-inf) [7]: 11100 ng·h/mL
- half-life [8]: 265 min
- MRT [9]: 214 min

SMILES: CCCc1nc2ccc(Cl)cn2c1C(=O)NCCOc1ccc(Cl)cc1
- MIC [1]: 0.631 µg/mL (≈ 1.61 µM)

SMILES: COc1ccc(OCCNC(=O)c2c(C3CC3)nc3ccc(C)cn23)cc1
- MIC [1]: 0.027 µg/mL (≈ 0.0739 µM)
- half-life [2]: 7.8 min

SMILES: O=C(NCCOc1ccc(Br)cc1)c1c(C2CC2)nc2ccc(F)cn12
- MIC [1]: 0.928 µg/mL (≈ 2.22 µM)

SMILES: NNC(=O)c1ccncc1 [ISONIAZID]
- MIC [1]: 0.049 µg/mL (≈ 0.357 µM)

SMILES: CCc1nc2ccc(C)cn2c1C(=O)NCCOc1ccc(OC)cc1
- MIC [1]: 0.023 µg/mL (≈ 0.0651 µM)
- half-life [2]: 19.5 min

SMILES: CCc1nc2ccc(Br)cn2c1C(=O)NCCOc1ccc(N2CCN(C)CC2)cc1
- MIC [1]: 1 µg/mL (≈ 2.06 µM)

SMILES: Cc1nc2cc(Cl)ccn2c1C(=O)NCCOc1ccc(Br)cc1
- MIC [1]: 2.68 µg/mL (≈ 6.56 µM)
